The RNAGym collection of RNA variant scans (doi:10.1126/science.aae0568)
Fewer inactive variants are shown than the library holds.

B1: tRNA (parent)
chain: GUUCCGUUGGCGUAAUGGUAACGCGUCUCCCUCCUAAGGAGAAGACUGCGGGUUCGAGUCCCGUACGGAACG

Variants of: B1
Test: yeast fitness relative to wild type (ratio to wild type); higher = fitter; tRNA-Arg(CCU), competitive growth, 37 C, YPD
Summary of the method: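 The tRNA-Arg(CCU) gene variants were made by chemical synthesis with a 3% per-site mutation rate at 69 sites and inserted at the native genomic locus of Saccharomyces cerevisiae. After pooling, the strains were competed in YPD at 37°C for 24 hours in six parallel replicates. Gene amplicons from the start population and each end population were read by 100-nucleotide paired-end sequencing, and Darwinian fitness relative to wild type was taken from genotype frequency changes. Genotypes needed ≥ 100 starting reads, and estimates < 0.5 were set to 0.5.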

**Q.** For GUUACGGUGGCCUAAUGGUAACGCGUCUCCCUCCUAAGGAGAAGACUGCGGGUUCGAGUUCGGUACGGAACG, which yeast fitness is on record?
**A.** The yeast fitness was at most 0.5.

**Q.** Which yeast fitness does the source give for GUUACGUUGGCGUAAUGGUAACGCGUCUCCCUCCUAAGAAGAAGACUGCGGGUUCGAGUCCCCUACGGAACG here?
**A.** The yeast fitness was at most 0.5.

**Q.** For GUUACGUUGGCGUAAUGGUAACGCGUCUCCCUCCUAAGGAGAAGACUGCGGGUUCCAGUGCCGUAUGGAACG, which yeast fitness is on record?
**A.** The yeast fitness was 0.568.

**Q.** Which yeast fitness does the source give for GUUACGUCGGCGUUAUGGUCACGCGUCGCCCUCCUAAGGAGAAGACUGCGGGUUCGAGUCCCGUACGGAACG here?
**A.** The yeast fitness was 0.54.

**Q.** Which yeast fitness does the source give for GUUACGUUGGCGUAAUGGUAACGCCUCUCCCUCUUAAGGAGAAGACUGCGGGUUCGCGUCCCGUACGGAACG here?
**A.** Its yeast fitness is at most 0.5.

**Q.** Which yeast fitness does the source give for GUUACGGUGGCCUAAUGGUAACGCGUCUCCCUCCUAAGGAGAAGACUGCGGGUUCGAGUCCCGUACGGAACG here?
**A.** Its yeast fitness is 0.549.

**Q.** With GUUACGUAGGCGUAAUGGUAACGCGUCUCCCUCCUAAGGAGAAGACUGCGGGUUCGAGUCCCGUACGGAACG as the variant, how does the yeast fitness read?
**A.** The yeast fitness was 0.694.

**Q.** For GUUACGUCGGCGUAAUGGUAACGCGUCUCCCUCCUAAGGAGAAGACUGCGGGUUCGAGUCCCGUACGGAACG, which yeast fitness is on record?
**A.** Its yeast fitness is 0.887.

**Q.** Which yeast fitness does the source give for GUUACGUAGGCGUAAUGGUAACGUGUCUCCCUCCUAAGGAGAAGACUGCGGGUUCGAGUCCCGUACGGAACG here?
**A.** Its yeast fitness is at most 0.5.

**Q.** For GUUACGUUGGCGUAACAGUAACGCGUCUCCCUCCUAAGGAGAAGACUGCGGGUUCCAGUCCCGUACGGAACG, which yeast fitness is on record?
**A.** The yeast fitness was at most 0.5.

**Q.** With GUUACGUUGGCGCAAUGGUAACGCGUCACCCUCGUAAGGAGAAGACUGCGGGUUCGAGUCCCGUACGGAACG as the variant, how does the yeast fitness read?
**A.** Its yeast fitness is at most 0.5.

**Q.** Which yeast fitness does the source give for GUUACGUCGGCGUAAUGGUAACGCGUCUCCCUCCUAAGGAGAAGACUGCGGGUUCGAGACCCGUACGGAACG here?
**A.** Its yeast fitness is at most 0.5.

**Q.** For GUUACGUUGGCGUAAUGGUAACGCGUCUCCCUCCUAAGGAACAGACUGCGGGUUCGAGACCCGUACGGAACG, which yeast fitness is on record?
**A.** Its yeast fitness is at most 0.5.

**Q.** With GUUACGUUGGCGUAAUGGUAACGCCUCUCCCACCUAAGGCGAAGACUGCGGGUUCGAGUCCCGUACGGAACG as the variant, how does the yeast fitness read?
**A.** Its yeast fitness is at most 0.5.

**Q.** Which yeast fitness does the source give for GUUACGCUGGCGUAAUGGUAACGGGUCUCCCUCCUAAGGAGAAGACUGCGGGUUCGAGUCACGUAUGGAACG here?
**A.** The yeast fitness was at most 0.5.

**Q.** With GUUACGUAGGCGUAAUGAUAACGCGUUUCCCUCCUAAGGAGAAGUCUGCGGGUUCGAGUCCCGUACGGAACG as the variant, how does the yeast fitness read?
**A.** Its yeast fitness is at most 0.5.

**Q.** With GUUACGUUGGCGUAACAGUAACGCGUCUCCCUCCUAAGGAGAAGACUGCGGGUUCGAGACCCGUACGGAACG as the variant, how does the yeast fitness read?
**A.** The yeast fitness was at most 0.5.

**Q.** With GUUACGUUGGCGAAAUGGUAACGCGUCUCCCUCCUAAGGAGAAGACUGCAGGUUCGAGUCCCGUACGGAACG as the variant, how does the yeast fitness read?
**A.** The yeast fitness was 0.613.

**Q.** With GUUACGUUGGCGUAAUGGAAACGCGUUUCCCUCCUAAGGAGAAGACUGCGGGUUCGAGUCCCGUACGGAACG as the variant, how does the yeast fitness read?
**A.** Its yeast fitness is 0.562.

**Q.** Which yeast fitness does the source give for GUUACGUUGGCGUAAUGGUAACGCGCCUCCCUCCUAGGGAGAAGACUGCGGGUUCGAGUCCCGUACCGAACG here?
**A.** The yeast fitness was at most 0.5.

**Q.** For GUUACGUUGGCGUAAUGGUAACGCGUCUCCCUCCUAAAGAGAAGACUGCGAGUUCGAGUCCCGUACGGAACG, which yeast fitness is on record?
**A.** Its yeast fitness is 0.54.

**Q.** With GUUACGUUGGCGUAACAGUAACGCGUCUCCCUCCUAAGGAGAAGACUGCGGGUUCAAGUCUCGUACGGAACG as the variant, how does the yeast fitness read?
**A.** The yeast fitness was at most 0.5.

**Q.** Which yeast fitness does the source give for GUUACGUUGGCGAAAUGGUAACGCGUCUCCCUCCUAAGGAGAAGACUGCGGGUUCGAGUCCCGUACGGAGCG here?
**A.** Its yeast fitness is at most 0.5.

**Q.** Which yeast fitness does the source give for GUUACGUUGGCGUAAUGGUAACGCGUCUCCCUCCUAAGGAGAAGACUGCGGGUUCGAAUCCCGUACGGAACG here?
**A.** The yeast fitness was 0.878.

**Q.** Which yeast fitness does the source give for GUUACGUUGGCGUAAUGGUAACGCGUCUCCCUCCUAACGAGAAGACUGCGGGUUCGAGUCCCGUACGACACG here?
**A.** The yeast fitness was at most 0.5.

**Q.** Which yeast fitness does the source give for GUUACGUUGGCGUAAUGGUAACGCGACUCCCGCCUAAGGAGAAGACUGCGGGAUCGAGUCCAGUACGCAACG here?
**A.** Its yeast fitness is at most 0.5.

**Q.** Which yeast fitness does the source give for GUUACGUUGGCGCAAUGGUCACGCGUCUCCCUCAUAAGCAGAUGACUGCGGGUUCGAGUCCCGUACGGAACG here?
**A.** Its yeast fitness is at most 0.5.

**Q.** For GUUACGUUGGCGAAAUGGUAACGCGUCUCCCUCCUAAGGAGAAGACUGCGGGUUCGAGUCCCAUACGGAACG, which yeast fitness is on record?
**A.** Its yeast fitness is at most 0.5.

**Q.** With GUUACGGUGGCGUAAUGGUAACGCGUUUCCCUCCUAAGGAGAAGCCUGCGGGUUCGAGUCCCGUACGGAACG as the variant, how does the yeast fitness read?
**A.** Its yeast fitness is at most 0.5.

**Q.** For GUUACGAGGGCGUAAUGGUAACGCGUCUCCCUCCUAAGGAGAAGACUGCGGGUUCGAGUCCCGUACGGAACG, which yeast fitness is on record?
**A.** The yeast fitness was at most 0.5.

**Q.** Which yeast fitness does the source give for GUUACGUUGGCGUAAAGGUAACGCGUCUCCCUCCUAAGGAGAAGACUGCGGGUUCGAGUCCCGUACGGAACG here?
**A.** Its yeast fitness is 0.823.

**Q.** Which yeast fitness does the source give for GUUACGUUGGCGUAACGGUAACGCGUCUCCCUCCUAAGGAGAAGACUGCGGGUUCGAGUCCCGUACGGAACG here?
**A.** The yeast fitness was 0.702.

**Q.** With GUUACGUGGGCGUAAUGGUAACGCGUCUCCCUCCUAAGGAGAAGACUGCGGGUUCGAGUCCCGCACGGAACG as the variant, how does the yeast fitness read?
**A.** The yeast fitness was 0.545.

**Q.** For GUUACGUUGGCGUAACGGUAACGCGUCUCCCUCCGAAGGAGAAGUCUGCGAGUUCGAGUCCCGUACGGAACG, which yeast fitness is on record?
**A.** The yeast fitness was at most 0.5.

**Q.** For GUUACGUGGGCGUAAUGGUAACGCGUCUCCCUCCUAAGGACAAGGCUGCGGGUUCGAGUCCCGUACGGAACG, which yeast fitness is on record?
**A.** The yeast fitness was 0.703.

**Q.** For GUUACGAAGGCGUAAUGGUAACGCGUCUCCCUCCUAAGGAGAAGAAUACGGGUUCGAGUCCCGGACGGAACG, which yeast fitness is on record?
**A.** Its yeast fitness is at most 0.5.

**Q.** Which yeast fitness does the source give for GUUACGUUGGCGUAAUGGUAACGCGUCUCCCUCCUAAGAAGAAGACUGCGGGUUUGAGGCCCGUACGCAACG here?
**A.** The yeast fitness was at most 0.5.

**Q.** With GUUACGUGGGCGUUAUGGUAACGCGUCUCCCUCCUAAGGAGAAGACUGCGGGUUCGAGUCCCGUACGGAACG as the variant, how does the yeast fitness read?
**A.** The yeast fitness was 0.524.
